{"data": "Measured values from different studies", "target": "Cyclin-dependent kinase 16 (CDK16, Homo sapiens, UniProt Q00536)", "note": "Protocols differ between the studies behind these lines."}
{"SMILES": "CN(CCCC(F)(F)F)c1nccc(-c2cnn3ncccc23)n1", "assay": "binding", "conditions": "1 µM", "remaining binding [%]": 100}
{"SMILES": "C[C@@H]1CN(c2ccc3ncc(-c4ccc5[nH]nc(C6CC6)c5c4)n3n2)C[C@H](C)O1", "assay": "binding, competition with immobilised ligand", "conditions": "50 nM", "remaining binding [%]": 98}
{"SMILES": "Cc1noc([C@H]2C[C@@H](c3ccc(C(F)(F)F)cc3)CN(C(=O)N3CCS(=O)(=O)C3)C2)n1", "assay": "cell-free assay, competition with immobilised ligand", "conditions": "1 µM", "remaining binding [%]": 100}
{"SMILES": "O=C(c1ccc(Nc2ncc(Cl)c(-c3ccc(Cl)s3)n2)cc1)N1CCC(N2CCCC2)CC1", "assay": "binding, competition with immobilised ligand", "conditions": "1 µM", "remaining binding [%]": 0.2}
{"SMILES": "COc1ncc2cc3ccccc3nc2c1C#N", "assay": "cell-free assay, competition with immobilised ligand", "conditions": "5 µM", "remaining binding [%]": 97}
{"SMILES": "O=C(O)[C@@H]1[C@@H](Cn2nnc3ccccc3c2=O)CC[C@H]1C(=O)c1ccc(OCCC2CCOCC2)cc1", "assay": "cell-free assay, competition with immobilised ligand", "conditions": "1 µM", "remaining binding [%]": 100}
{"SMILES": "N#Cc1ccccc1CSc1nnc2c(n1)[nH]c1ccccc12", "assay": "binding, competition with immobilised ligand", "conditions": "10 µM", "remaining binding [%]": 100}
{"SMILES": "CNC(=O)[C@@H]1CC[C@@H](n2c(-c3ccc4cnccc4c3)nc3ccc(C(=O)NCc4cccc(C(N)=O)c4)cc32)C1", "assay": "binding, competition with immobilised ligand", "conditions": "1 µM", "remaining binding [%]": 100}
{"SMILES": "Cc1c(NC(=O)c2cc(C(N)=O)nc3cc(F)ccc23)c(C(F)(F)F)nn1Cc1ccc(C(C)(C)C)cc1", "assay": "cell-free assay, competition with immobilised ligand", "conditions": "1 µM", "remaining binding [%]": 100}
{"SMILES": "O=C(NCCCN1CCOCC1)c1ccc(Nc2nccc(-c3cc4ccccc4s3)n2)cc1", "assay": "binding, competition with immobilised ligand", "conditions": "1 µM", "remaining binding [%]": 75}
{"SMILES": "CC(C)CC(=O)N1CCc2nc(-c3ccc(Br)cc3)nc(N(C)Cc3ccccc3)c2C1", "assay": "cell-free assay, competition with immobilised ligand", "conditions": "0.1 µM", "remaining binding [%]": 100}
{"SMILES": "C=CC(=O)N1CCC(C(=O)NCC(=O)N2CCN(c3nc(-c4cnc(N)nc4C(F)F)nc(N4CCOCC4)n3)CC2)CC1", "assay": "binding, competition with immobilised ligand", "conditions": "1 µM", "remaining binding [%]": 100}
{"SMILES": "CN(C)c1ncc(F)c(-c2cnn3ncccc23)n1", "assay": "binding", "conditions": "1 µM", "remaining binding [%]": 96}
{"SMILES": "c1ccc(N2CCN(Cc3nc4ccccc4[nH]3)CC2)nc1", "assay": "binding, competition with immobilised ligand", "conditions": "1 µM", "remaining binding [%]": 100}
{"SMILES": "N[C@H]1CCN(c2nccc(-c3cnn4ncccc34)n2)C1", "assay": "binding", "conditions": "1 µM", "remaining binding [%]": 100}
{"SMILES": "O=C(Nc1c[nH]nc1C(=O)NC1CCNCC1)c1cc(F)cc(F)c1", "assay": "binding, competition with immobilised ligand", "conditions": "1 µM", "remaining binding [%]": 12}
{"SMILES": "COc1cc(-c2cn(C3CCc4c(F)cccc4N(CC(F)(F)F)C3=O)nn2)ccc1-n1cnc(C)c1 (stereo not shown)", "assay": "cell-free assay, competition with immobilised ligand", "conditions": "1 µM", "remaining binding [%]": 82}
{"SMILES": "FC(F)(F)Oc1cccc(-c2cnc3ccc(-c4ccncc4)nn23)c1", "assay": "cell-free assay, competition with immobilised ligand", "conditions": "5 µM", "remaining binding [%]": 53}
{"SMILES": "COc1cnc(Nc2cccc(S(N)(=O)=O)c2)nc1N1CCN(c2ccccc2)CC1", "assay": "binding, competition with immobilised ligand", "conditions": "1 µM", "remaining binding [%]": 79}
{"SMILES": "CN(c1nccc(-c2cnn3ncccc23)n1)C1CC1", "assay": "binding", "conditions": "1 µM", "remaining binding [%]": 100}
{"SMILES": "CCN1CCN(Cc2ccc(C(=O)Nc3ccc(C)c(Oc4ccc5c(c4)CC(=O)N5)c3)cc2C(F)(F)F)CC1", "assay": "binding, competition with immobilised ligand", "conditions": "1 µM", "remaining binding [%]": 100}
{"SMILES": "Cc1cnn2ncc(-c3ccnc(N(C)C)n3)c2c1", "assay": "binding", "conditions": "1 µM", "remaining binding [%]": 100}
{"SMILES": "O=C(NC[C@@H]1[C@H]2CN(C(=O)OCc3cc(C(F)(F)F)cc(C(F)(F)F)c3)C[C@@H]12)c1ccc2[nH]nnc2c1", "assay": "cell-free assay, competition with immobilised ligand", "conditions": "1 µM", "remaining binding [%]": 100}
{"SMILES": "c1cnn2ncc(-c3ccnc(N4CCC45COC5)n3)c2c1", "assay": "binding", "conditions": "1 µM", "remaining binding [%]": 97}
{"SMILES": "Cc1cnc(Nc2ccc(C(=O)N3CCC(N4CCCC4)CC3)cc2)nc1-c1cc2ccccc2s1", "assay": "binding, competition with immobilised ligand", "conditions": "1 µM", "remaining binding [%]": 3.9}
